Assays:
Assay type in all cases: nucleic-acid assay
[1] = test system: Nucleic Acid; assay: Binding affinity to synthetic oligonucleotide ON19 at 1.0 uM at pH 7.2 by thermal denaturation study
In short: (§1)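 Duplex melting: complementary strands at 1.0 µM each in 20 mM sodium cacodylate, 100 mM NaCl, 10 mM MgCl₂, at the pH of the line. Annealed at 80 °C for 5 min, then cooled to 5 °C and held 30 min. UV absorbance read at 260 nm with heating at 1.0 °C/min; Tm is the maximum of the first-derivative curve.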

[2] = test system: Nucleic Acid; assay: Binding affinity to synthetic double stranded DNA D3 at 1.5 uM at pH 6.0 by thermal denaturation study
In short: (§2)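 Parallel triplex melting: target duplex assembled from strands at 1.0 µM each, TFO third strand added at 1.5 µM. Buffer 20 mM sodium cacodylate, 100 mM NaCl, 10 mM MgCl₂, at the pH of the line. Samples heated to 80 °C for 5 min, cooled to 5 °C and held 30 min. Absorbance read at 260 nm while heating at 1.0 °C/min; Tm taken as the first-derivative maximum.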

[3] = test system: Nucleic Acid; assay: Binding affinity to synthetic double stranded DNA D2 at 1.5 uM at pH 6.0 by thermal denaturation study; in short: as §2
[4] = test system: Nucleic Acid; assay: Binding affinity to synthetic double stranded DNA D4 at 1.5 uM at pH 6.0 by thermal denaturation study; in short: as §2
[5] = test system: Nucleic Acid; assay: Binding affinity to synthetic oligonucleotide ON20 at 1.0 uM at pH 7.0 by thermal denaturation study
In short: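 DNA/RNA antiparallel duplex: each strand at 1.0 µM in 10 mM sodium phosphate, 140 mM NaCl, 1 mM EDTA, pH 7.0. Heated to 80 °C for 5 min, cooled to 5 °C and held 30 min. Absorbance followed at 260 nm during a 1.0 °C/min temperature ramp; Tm is the first-derivative maximum.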

[6] = test system: Nucleic Acid; assay: Binding affinity to synthetic double stranded DNA D1 at 1.5 uM at pH 7.2 by thermal denaturation study; in short: as §2
[7] = test system: Nucleic Acid; assay: Binding affinity to synthetic oligonucleotide ON19 at 1.0 uM at pH 6.0 by thermal denaturation study; in short: as §1
[8] = test system: Nucleic Acid; assay: Binding affinity to synthetic oligonucleotide ON18 at 1.0 uM at pH 6.0 by thermal denaturation study; in short: as §1
[9] = test system: Nucleic Acid; assay: Binding affinity to synthetic double stranded DNA D1 at 1.5 uM at pH 6.0 by thermal denaturation study; in short: as §2

## Cc1cn([C@H]2C[C@H](OP(=O)(O)OC[C@H]3O[C@@H](n4ccc(N)nc4=O)C[C@@H]3OP(=O)(O)OC[C@H]3O[C@@H](n4cc(C)c(=O)[nH]c4=O)C[C@@H]3OP(=O)(O)O[C@@H](CCOc3ccc(-c4nc5c6ccccc6c6ccccc6c5[nH]4)cc3)COC[C@H]3O[C@@H](n4cc(C)c(=O)[nH]c4=O)C[C@@H]3OP(=O)(O)OC[C@H]3O[C@@H](n4cc(C)c(=O)[nH]c4=O)C[C@@H]3O[PH](O)(O)OC[C@H]3O[C@@H](n4cc(C)c(=O)[nH]c4=O)C[C@@H]3OP(=O)(O)OC[C@H]3O[C@@H](n4cc(C)c(=O)[nH]c4=O)C[C@@H]3OP(=O)(O)OC[C@H]3O[C@@H](n4cc(C)c(=O)[nH]c4=O)C[C@@H]3O)[C@@H](COC[C@H](CCOc3ccc(-c4nc5c6ccccc6c6ccccc6c5[nH]4)cc3)OP(=O)(O)O[C@H]3C[C@H](n4cc(C)c(=O)[nH]c4=O)O[C@@H]3COP(=O)(O)O[C@H]3C[C@H](n4cc(C)c(=O)[nH]c4=O)O[C@@H]3COP(=O)(O)O[C@H]3C[C@H](n4ccc(N)nc4=O)O[C@@H]3COP(=O)(O)O[C@H]3C[C@H](n4ccc(N)nc4=O)O[C@@H]3COP(=O)(O)O[C@H]3C[C@H](n4ccc(N)nc4=O)O[C@@H]3COP(=O)(O)O[C@H]3C[C@H](n4ccc(N)nc4=O)O[C@@H]3CO)O2)c(=O)[nH]c1=O
[1]
  Tm: 50.5 °C
[2]
  Tm: 37 °C
[3]
  Tm: 35.5 °C
[4]
  Tm: 42 °C
[5]
  Tm: 49.5 °C
[6]
  Tm: 37 °C
[7]
  Tm: 49 °C
[8]
  Tm: 37.5 °C
[9]
  Tm: 51.5 °C

## Cc1cn([C@H]2C[C@H](OP(=O)(O)OC[C@H]3O[C@@H](n4cc(C)c(=O)[nH]c4=O)C[C@@H]3O[PH](O)(O)OC[C@H]3O[C@@H](n4cc(C)c(=O)[nH]c4=O)C[C@@H]3OP(=O)(O)OC[C@H]3O[C@@H](n4cc(C)c(=O)[nH]c4=O)C[C@@H]3OP(=O)(O)OC[C@H]3O[C@@H](n4cc(C)c(=O)[nH]c4=O)C[C@@H]3O)[C@@H](COC[C@H](CCOc3ccc(-c4nc5c6ccccc6c6ccccc6c5[nH]4)c4ccccc34)OP(=O)(O)O[C@H]3C[C@H](n4cc(C)c(=O)[nH]c4=O)O[C@@H]3COP(=O)(O)O[C@H]3C[C@H](n4ccc(N)nc4=O)O[C@@H]3COP(=O)(O)O[C@H]3C[C@H](n4cc(C)c(=O)[nH]c4=O)O[C@@H]3COP(=O)(O)O[C@H]3C[C@H](n4cc(C)c(=O)[nH]c4=O)O[C@@H]3COP(=O)(O)O[C@H]3C[C@H](n4cc(C)c(=O)[nH]c4=O)O[C@@H]3COP(=O)(O)O[C@H]3C[C@H](n4ccc(N)nc4=O)O[C@@H]3COP(=O)(O)O[C@H]3C[C@H](n4ccc(N)nc4=O)O[C@@H]3COP(=O)(O)O[C@H]3C[C@H](n4ccc(N)nc4=O)O[C@@H]3COP(=O)(O)O[C@H]3C[C@H](n4ccc(N)nc4=O)O[C@@H]3CO)O2)c(=O)[nH]c1=O
[1]
  Tm: 47.5 °C
[2]
  Tm: 22.5 °C
[3]
  Tm: 21 °C
[4]
  Tm: 26 °C
[5]
  Tm: 49.5 °C
[6]
  Tm: 18.5 °C
[7]
  Tm: 47.5 °C
[8]
  Tm: 19.5 °C
[9]
  Tm: 38.5 °C

## Cc1cn([C@H]2C[C@H](OP(=O)(O)OC[C@H]3O[C@@H](n4cc(C)c(=O)[nH]c4=O)C[C@@H]3O[PH](O)(O)OC[C@H]3O[C@@H](n4cc(C)c(=O)[nH]c4=O)C[C@@H]3OP(=O)(O)OC[C@H]3O[C@@H](n4cc(C)c(=O)[nH]c4=O)C[C@@H]3OP(=O)(O)OC[C@H]3O[C@@H](n4cc(C)c(=O)[nH]c4=O)C[C@@H]3O)[C@@H](COC[C@H](CCOc3ccc(-c4nc5c6ccccc6c6ccccc6c5[nH]4)cc3)OP(=O)(O)O[C@H]3C[C@H](n4cc(C)c(=O)[nH]c4=O)O[C@@H]3COP(=O)(O)O[C@H]3C[C@H](n4ccc(N)nc4=O)O[C@@H]3COP(=O)(O)O[C@H]3C[C@H](n4cc(C)c(=O)[nH]c4=O)O[C@@H]3COP(=O)(O)O[C@H]3C[C@H](n4cc(C)c(=O)[nH]c4=O)O[C@@H]3COP(=O)(O)O[C@H]3C[C@H](n4cc(C)c(=O)[nH]c4=O)O[C@@H]3COP(=O)(O)O[C@H]3C[C@H](n4ccc(N)nc4=O)O[C@@H]3COP(=O)(O)O[C@H]3C[C@H](n4ccc(N)nc4=O)O[C@@H]3COP(=O)(O)O[C@H]3C[C@H](n4ccc(N)nc4=O)O[C@@H]3COP(=O)(O)O[C@H]3C[C@H](n4ccc(N)nc4=O)O[C@@H]3CO)O2)c(=O)[nH]c1=O
[1]
  Tm: 51 °C
[2]
  Tm: 33 °C
[3]
  Tm: 30.5 °C
[4]
  Tm: 35.5 °C
[5]
  Tm: 53 °C
[6]
  Tm: 33.5 °C
[7]
  Tm: 51 °C
[8]
  Tm: 31.5 °C
[9]
  Tm: 48.5 °C

## Cc1cn([C@H]2C[C@H](OP(=O)(O)OC[C@H]3O[C@@H](n4cc(C)c(=O)[nH]c4=O)C[C@@H]3OP(=O)(O)OC[C@H]3O[C@@H](n4cc(C)c(=O)[nH]c4=O)C[C@@H]3OP(=O)(O)OC[C@H]3O[C@@H](n4ccc(N)nc4=O)C[C@@H]3OP(=O)(O)OC[C@H]3O[C@@H](n4cc(C)c(=O)[nH]c4=O)C[C@@H]3OP(=O)(O)OC[C@H]3O[C@@H](n4cc(C)c(=O)[nH]c4=O)C[C@@H]3OP(=O)(O)OC[C@H]3O[C@@H](n4cc(C)c(=O)[nH]c4=O)C[C@@H]3O[PH](O)(O)OC[C@H]3O[C@@H](n4cc(C)c(=O)[nH]c4=O)C[C@@H]3OP(=O)(O)OC[C@H]3O[C@@H](n4cc(C)c(=O)[nH]c4=O)C[C@@H]3OP(=O)(O)OC[C@H]3O[C@@H](n4cc(C)c(=O)[nH]c4=O)C[C@@H]3OP(=O)(O)O[C@H](CO)CCOc3ccc(-c4nc5c6ccccc6c6ccccc6c5[nH]4)cc3)[C@@H](COP(=O)(O)O[C@H]3C[C@H](n4ccc(N)nc4=O)O[C@@H]3COP(=O)(O)O[C@H]3C[C@H](n4ccc(N)nc4=O)O[C@@H]3COP(=O)(O)O[C@H]3C[C@H](n4ccc(N)nc4=O)O[C@@H]3COP(=O)(O)O[C@H]3C[C@H](n4ccc(N)nc4=O)O[C@@H]3CO)O2)c(=O)[nH]c1=O
[1]
  Tm: 54 °C
[5]
  Tm: 55.5 °C
[6]
  Tm: 20 °C
[7]
  Tm: 54 °C
[8]
  Tm: 31.5 °C
[9]
  Tm: 43.5 °C

## Cc1cn([C@H]2C[C@H](OP(=O)(O)OC[C@H]3O[C@@H](n4cc(C)c(=O)[nH]c4=O)C[C@@H]3OP(=O)(O)OC[C@H]3O[C@@H](n4cc(C)c(=O)[nH]c4=O)C[C@@H]3O[PH](O)(O)OC[C@H]3O[C@@H](n4cc(C)c(=O)[nH]c4=O)C[C@@H]3OP(=O)(O)OC[C@H]3O[C@@H](n4cc(C)c(=O)[nH]c4=O)C[C@@H]3OP(=O)(O)OC[C@H]3O[C@@H](n4cc(C)c(=O)[nH]c4=O)C[C@@H]3O)[C@@H](COC[C@@H](CCOc3ccc(-c4nc5c6ccccc6c6ccccc6c5[nH]4)c4ccccc34)OP(=O)(O)O[C@H]3C[C@H](n4ccc(N)nc4=O)O[C@@H]3COP(=O)(O)O[C@H]3C[C@H](n4cc(C)c(=O)[nH]c4=O)O[C@@H]3COP(=O)(O)O[C@H]3C[C@H](n4cc(C)c(=O)[nH]c4=O)O[C@@H]3COP(=O)(O)O[C@H]3C[C@H](n4cc(C)c(=O)[nH]c4=O)O[C@@H]3COP(=O)(O)O[C@H]3C[C@H](n4ccc(N)nc4=O)O[C@@H]3COP(=O)(O)O[C@H]3C[C@H](n4ccc(N)nc4=O)O[C@@H]3COP(=O)(O)O[C@H]3C[C@H](n4ccc(N)nc4=O)O[C@@H]3COP(=O)(O)O[C@H]3C[C@H](n4ccc(N)nc4=O)O[C@@H]3CO)O2)c(=O)[nH]c1=O
[1]
  Tm: 46 °C
[5]
  Tm: 49 °C
[6]
  Tm: 18.5 °C
[7]
  Tm: 46 °C
[8]
  Tm: 23 °C
[9]
  Tm: 35.5 °C

## Cc1cn([C@H]2C[C@H](OP(=O)(O)OC[C@H]3O[C@@H](n4cc(C)c(=O)[nH]c4=O)C[C@@H]3OP(=O)(O)OC[C@H]3O[C@@H](n4cc(C)c(=O)[nH]c4=O)C[C@@H]3OP(=O)(O)OC[C@H]3O[C@@H](n4ccc(N)nc4=O)C[C@@H]3OP(=O)(O)OC[C@H]3O[C@@H](n4cc(C)c(=O)[nH]c4=O)C[C@@H]3OP(=O)(O)OC[C@H]3O[C@@H](n4cc(C)c(=O)[nH]c4=O)C[C@@H]3OP(=O)(O)OC[C@H]3O[C@@H](n4cc(C)c(=O)[nH]c4=O)C[C@@H]3O[PH](O)(O)OC[C@H]3O[C@@H](n4cc(C)c(=O)[nH]c4=O)C[C@@H]3OP(=O)(O)OC[C@H]3O[C@@H](n4cc(C)c(=O)[nH]c4=O)C[C@@H]3OP(=O)(O)OC[C@H]3O[C@@H](n4cc(C)c(=O)[nH]c4=O)C[C@@H]3O)[C@@H](COP(=O)(O)O[C@H]3C[C@H](n4ccc(N)nc4=O)O[C@@H]3COP(=O)(O)O[C@H]3C[C@H](n4ccc(N)nc4=O)O[C@@H]3COP(=O)(O)O[C@H]3C[C@H](n4ccc(N)nc4=O)O[C@@H]3COP(=O)(O)O[C@H]3C[C@H](n4ccc(N)nc4=O)O[C@@H]3COP(=O)(O)O[C@H](CO)CCOc3ccc(-c4nc5c6ccccc6c6ccccc6c5[nH]4)cc3)O2)c(=O)[nH]c1=O
[1]
  Tm: 56.5 °C
[5]
  Tm: 59 °C
[6]
  Tm: 20.5 °C
[7]
  Tm: 56.5 °C
[8]
  Tm: 34 °C
[9]
  Tm: 46 °C

From ChEMBL document CHEMBL1151702, “Using an aryl phenanthroimidazole moiety as a conjugated flexible intercalator to improve the hybridization efficiency of a triplex-forming oligonucleotide” (Bioorg Med Chem, 2008)
